# This is a sample that favours compounds with a hit; in the whole collection about 1.9% have one here.
# SR-BI DiI inh = mouse SR-BI HDL lipid transfer inhibition | 320,000 compounds, 0.96% hits | inhibition, % at 12.5 µM | Q61009 | ldlA[mSR-BI] CHO cells, DiI-HDL uptake fluorescence, 3 h | AID 488896;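 active = mean replicate inhibition of at least 70% and a set share of replicates each scoring 70 or more; inconclusive = meets just one of the two criteria; inactive = fails both criteria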;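 also: 0% = median of neutral control wells and 100% = median of positive control wells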
# Target sequence (Q61009 whole entry, looked up): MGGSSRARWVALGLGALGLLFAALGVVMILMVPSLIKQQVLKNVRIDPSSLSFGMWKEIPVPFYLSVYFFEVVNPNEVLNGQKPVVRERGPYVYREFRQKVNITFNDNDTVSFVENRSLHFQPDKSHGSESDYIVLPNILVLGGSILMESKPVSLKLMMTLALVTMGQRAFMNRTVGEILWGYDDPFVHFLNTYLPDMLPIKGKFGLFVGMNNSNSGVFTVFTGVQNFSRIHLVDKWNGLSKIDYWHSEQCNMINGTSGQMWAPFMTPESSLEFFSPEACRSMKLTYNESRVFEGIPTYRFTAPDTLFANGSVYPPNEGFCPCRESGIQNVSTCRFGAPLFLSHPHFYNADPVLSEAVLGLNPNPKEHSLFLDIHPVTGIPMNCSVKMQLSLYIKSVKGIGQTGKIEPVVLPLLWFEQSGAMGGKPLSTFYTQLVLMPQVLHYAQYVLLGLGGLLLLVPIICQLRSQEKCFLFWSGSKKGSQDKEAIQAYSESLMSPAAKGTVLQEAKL
# SR-BI DiI-HDL act = SR-BI HDL lipid transfer activation; CHO ldlA[mSR-BI] cells, DiI-HDL uptake fluorescence, 3 h; 100 = double the neutral-control signal; activation, % at 12.5 µM; 320,000 compounds, 0.096% hits; AID 504775;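 active = mean replicate activation of at least 60% and every replicate at or above 60%; inconclusive = mean or all-replicate condition met, but not both; inactive = mean below 60% and not all replicates reaching 60%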;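 also: 0% = median plate neutral-control signal and 100% = twice that signal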
#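 System: CHO ldlA[mSR-BI] cells / Medium: HEPES-buffered (25 mM, pH 7.4) F12 plus 0.5% BSA / Probe or stimulus: labelled HDL, 10 µg/mL / Doses: single compound concentration, delivered by pin transfer / Schedule: 3 h, 37 °C / Measured by: DiI fluorescence, bottom read / Measure: cell-associated DiI fluorescence as measure of HDL uptake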
# Rtt109 HAT inh = C. albicans Rtt109 histone acetyltransferase inhibition | inhibition, % at 34.9 µM | Q5AAJ8 | purified Rtt109/Vps75, ThioGlo CoA-SH fluorescence, 4 h | 330,000 compounds, 0.16% hits;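 active = inhibition of at least 50% in every replicate; inconclusive = best replicate reaches 50% inhibition but some replicates fall short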
# PglD DTNB = inhibitors of Campylobacter jejuni PglD acetyltransferase; purified PglD enzyme, DTNB colorimetric CoA detection; inhibition, % at 12.5 µM; 360,000 compounds, 0.098% hits; in the data active = inhibition above about 16%, passing the limit was not always enough; inconclusive = no clear call, values can overlap the other calls
# N-glyco inh = blocks N-linked glycosylation in D54 reporter cells; reporter increase, % at 12.5 µM; D54 ERlucT glycosylation luciferase reporter, 24 h; percent of 100 nM tunicamycin response; 360,000 compounds, 0.23% hits;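 active = mean luciferase reporter signal, scaled so untreated is 0 and the glycosylation-blocking control 100, at or above a set limit in every replicate; inconclusive = mean reaches the limit but not every replicate does; inactive = mean below the limit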;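 also: luciferase carries N-glycosylation sites so blocking glycosylation raises the light; 0% = median of neutral control wells and 100% = median of 100 nM tunicamycin wells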
# HIV Env fusion = inhibitors of HIV Env-mediated cell fusion; HeLa-JRFL Env/CEM21 cell fusion, luciferase; inhibition, % at 12.3 µM; 360,000 compounds, 1.1% hits;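 active = mean replicate inhibition score of at least 50 and every replicate individually at or above 50; inconclusive = only one of the two criteria met; inactive = mean below 50 and not all replicates reaching 50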;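 also: 0% = plate neutral controls and 100% = maraviroc near 300 nM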
# * marks the source's active call; other numbers are inactive results; ? = inconclusive; / = not tested or not shown; ! = not active in a repeat; [ ] = remark or other dose.
SMILES,SR-BI DiI inh,SR-BI DiI-HDL act,Rtt109 HAT inh,PglD DTNB,N-glyco inh,HIV Env fusion
COC(=O)c1ccc(COc2ccc(C)cc2[N+](=O)[O-])o1,9,-9,5,-2,1,8
CNC(=O)C[C@@H]1CC[C@H]2[C@H](COc3ccc(NC(=O)Nc4ccccc4OC)cc3C(=O)N2C)O1,/,/,/,-3,/,-8[16.7 µM]
COc1ccc(C#Cc2ccc3c(c2)[C@@H]2[C@@H](CCN2C(=O)C2CCCC2)[C@H](CO)N3)cc1,/,/,/,/,/,26[16.7 µM]
CCc1ccccc1NC(=O)CC1S/C(=N\c2nccs2)N(CC)C1=O (centres undefined),63,-63,-1,-4,1,-1
C[C@H]1CN([C@@H](C)CO)C(=O)c2cc(NC(=O)C3CCCCC3)ccc2O[C@@H]1CN(C)Cc1ccncc1,/,/,/,1,/,55*[16.7 µM]
COc1ccc(C(=O)Nc2nc(CC(=O)NCCc3cccc(OC)c3)cs2)cc1,73*,-73,0,/,-1,-5
FC(F)(F)c1ccc(N2CCN(c3cc(-c4ccccc4)nc4ncnn34)CC2)nc1,2,-2,-4,3,1,77*
Cc1ccc(S(=O)(=O)N2CCC(C(=O)NNC(=O)c3ccccc3O)CC2)cc1,81*,-81,-1,2,-3,37
CC(=O)N1[C@@H](CO)[C@H](c2ccc(-c3cccc(F)c3)cc2)[C@@H]1CNC(=O)C1CC1,/,/,/,0,/,/
NC(=S)NN=C1c2cc(Cl)ccc2-c2c1cc(Cl)cc2[N+](=O)[O-],105*,-105,0,-4,2,/
COc1cccc(CN2C[C@@H](C)[C@H](OC)CN(C)C(=O)c3ccc(NS(=O)(=O)c4cn(C)cn4)cc3OC[C@H]2C)c1,/,/,/,/,/,6[16.7 µM]
CN1C(=O)c2cc(NC(=O)C3CCCCC3)ccc2OC[C@@H]2O[C@@H](CC(=O)NCc3ccccc3F)CC[C@@H]21,/,/,/,-1,/,2[16.7 µM]
COc1ccc(C(=O)OCc2ccc(C)cc2)cc1S(=O)(=O)N1CCOCC1,55,-55,6,-1,-3,/
Cc1cccc(-n2c(O)c(/C=N/NC(=O)c3ccccc3Cl)c3ccccc3c2=O)n1,-7,7,64*,-17,0,8
COc1ccccc1C(=O)COC(=O)c1cc([N+](=O)[O-])ccc1N1CCOCC1,85*,-85,4,-7,-2,16
COc1cc(C2=NOC(C(=O)N3CCCc4ccccc43)C2)cc(OC)c1OC (centres undefined),82*,-82,2,-4,2,-21
Cc1cccc([C@@H]2[C@@H]3C(=O)N(Cc4ccccc4)C(=O)[C@@H]3[C@]3(C)C(=O)N(c4cccc(F)c4)C(=O)N23)c1,-20,20,12,-4,-5,50
CO[C@@H]1CN(C)C(=O)c2ccc(NC(=O)Nc3cccc(F)c3)cc2OC[C@H](C)N(C(C)=O)C[C@@H]1C,/,/,/,5,/,-3[16.7 µM]
C[C@H]1CCCCO[C@@H](CN(C)Cc2ccc(C(F)(F)F)cc2)[C@@H](C)CN([C@@H](C)CO)C(=O)c2cc(NC(=O)Nc3cccc4ccccc34)ccc2O1,/,/,/,-1,/,61*[16.7 µM]
C[C@H]1CN([C@@H](C)CO)C(=O)Cc2cc(NC(=O)CCC(F)(F)F)ccc2O[C@@H]1CN(C)C,/,/,/,2,/,/
COCC(=O)Nc1ccc2c(c1)OC[C@H](C)N(C(=O)c1ccncc1)C[C@@H](C)[C@H](OC)CN(C)C2=O,/,/,/,3,/,2[16.7 µM]
O=C(Nc1ccc(F)cc1)C1CCCN1S(=O)(=O)c1ccc(Br)cc1 (centres undefined),-5,5,1,8,-1,81*
O=C(CSc1nnc(CNc2ccc(F)cc2)o1)N1c2ccccc2Sc2ccccc21,36,-36,1,-6,-6,64*
CCCCCc1cc(=O)oc2c(C(CCN3CCCCC3)c3cc(OC)c(OC)c(OC)c3)c(OC)cc(OC)c12 (centres undefined),-62,62*,18,1,4,-10
COc1ccc(-c2cc(C(=O)Nc3cccc(S(=O)(=O)NCc4ccco4)c3)c3ccccc3n2)cc1OC,/,/,-29,/,0,-8
O=C1CSC(=S)N1/N=C/c1ccc(O)c(O)c1O,/,/,196*,9,1,/
O=C(Nc1cccc(Cl)c1)N[C@@H]1CC[C@@H](CCNC(=O)C2CCCCC2)O[C@@H]1CO,/,/,/,-2,/,-20[16.7 µM]

# Screening results: PubChem, Broad Institute
